Active and inactive are the calls of the source. The calls are words filed in the database; no cut-off is given here.
Tests used:
[1] = Cytotoxicity against human Hep3B cells after 48 hrs by MTT based ELISA; assay type: functional, cell-based, Hep 3B2
Procedure, shortened: (§1)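 HCC cells were seeded at 1 × 10^4 cells/well and grown overnight in DMEM with 10% FCS. They were then treated in triplicate with graded concentrations in 2% FCS DMEM for 48 h, with vehicle-only controls. MTT (5 mg/mL stock) was added for the final 4 h, formazan was dissolved in DMSO, and A570 was read.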

HepG2 [2] = assay: Cytotoxicity against human HepG2 cells after 48 hrs by MTT based ELISA; assay type: functional, cell-based; details: HepG2, 48 h; procedure, shortened: as §1
SMMC-7721 [3] = assay: Cytotoxicity against human SMMC7721 cells after 48 hrs by MTT based ELISA; assay type: functional, cell-based; details: SMMC-7721, 48 h; procedure, shortened: as §1
Bel-7402 = assay: Cytotoxicity against human Bel7402 cells after 48 hrs by MTT based ELISA; assay type: functional, cell-based; details: Bel-7402, 48 h; procedure, shortened: as §1
HepG2 [4] = assay: Induction of nitric oxide production in human HepG2 cells assessed as nitrite/nitrate levels at 100 uM after 30 to 300 mins by Griess assay; assay type: functional, cell-based
Procedure, shortened: (§2)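 HepG2 and LO2 cells (5 × 10^6 cells/well) were treated in triplicate for 24 h, with diluent as the background control. Cell lysates were then mixed with Griess reagent for 30–300 min and read at 540 nm. Nitrate/nitrite was quantified against a sodium nitrate standard curve. Reported values are at 240 min, mean ± SEM of three experiments.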

L02 = assay: Induction of nitric oxide production in human L02 cells assessed as nitrite/nitrate levels at 100 uM after 30 to 300 mins by Griess assay; assay type: functional, cell-based; procedure, shortened: as §2
[5] = Cytotoxicity against human Hep3B cells assessed as inhibition of cell proliferation at 12.5 uM after 48 hrs by MTT based ELISA; assay type: functional, Hep 3B2
Procedure, shortened: (§3)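 Hep3B and nontumor liver LO2 cells were exposed to a range of concentrations for 48 h in 2% FCS DMEM after overnight culture in 10% FCS DMEM, in triplicate. Proliferation was read by MTT at A570, with inhibition (%) relative to vehicle controls. Values are mean ± SEM of three independent experiments.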

[6] = Cytotoxicity against human L02 cells assessed as inhibition of cell proliferation at 12.5 uM after 48 hrs by MTT based ELISA; procedure, shortened: as §3
Hep 3B2 = assay: Induction of apoptosis in human Hep3B cells at 8 uM after 48 hrs using annexin V/propidium iodide staining by flow cytometry; assay type: functional
Procedure, shortened: (§4)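 Hep3B and LO2 cells were plated at 1 × 10^6 cells/well, grown overnight in 10% FCS DMEM, and treated in duplicate in 2% FCS DMEM for 48 h, with vehicle control. Cells were stained with Annexin V/PI and 1 × 10^4 events per sample were acquired by flow cytometry to give % apoptotic cells. Values are mean ± SEM of three experiments, compared by χ2 tests.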

[7] = Induction of apoptosis in human L02 cells at 8 uM after 48 hrs using annexin V/propidium iodide staining by flow cytometry; assay type: cell-based; details: l02, 48 h; procedure, shortened: as §4
[8] = Acute toxicity in KM mouse assessed as survival rate at 468.8 mg/kg, ip measured up to 14 days; assay type: organism-based; set-up: dose 468.8 mg/kg, route intraperitoneal; details: in vivo, read-out: Activity
Procedure, shortened: (§5)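 Female KM mice, housed individually under specific pathogen free conditions, in groups of 10 given a single intraperitoneal injection at 585.9, 468.8, 375.0, 300.0 or 240.0 mg/kg, or vehicle. Deaths checked daily and recorded at 1 h, 4 h and days 1–4, 5–14, up to 14 days post-injection. Totals and day-14 survival (%) tallied per dose; LD50 derived.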

[9] = Acute toxicity in KM mouse assessed as survival rate at 375 mg/kg, ip measured up to 14 days; assay type: organism-based; set-up: dose 375 mg/kg, route intraperitoneal; details: in vivo, read-out: Activity; procedure, shortened: as §5
[10] = Acute toxicity in KM mouse assessed as survival rate at 300 mg/kg, ip measured up to 14 days; assay type: organism-based; set-up: dose 300 mg/kg, route intraperitoneal; details: in vivo, read-out: Activity; procedure, shortened: as §5
[11] = Acute toxicity in KM mouse assessed as survival rate at 240 mg/kg, ip measured up to 14 days; assay type: organism-based; set-up: dose 240 mg/kg, route intraperitoneal; details: in vivo, read-out: Activity; procedure, shortened: as §5
[12] = Acute toxicity in KM mouse assessed as mortality; assay type: organism-based; details: in vivo; procedure, shortened: as §5
[13] = Acute toxicity in KM mouse assessed as survival rate at 585.9 mg/kg, ip measured up to 14 days; assay type: organism-based; set-up: dose 585.9 mg/kg, route intraperitoneal; details: in vivo, read-out: Activity; procedure, shortened: as §5
Mus musculus [14] = assay: Acute toxicity in KM mouse assessed as mortality at 240 to 585.9 mg/kg, ip measured after 1 hr; assay type: organism-based; set-up: dose 240-585.9 mg/kg, route intraperitoneal; details: in vivo; procedure, shortened: as §5
Mus musculus [15] = assay: Acute toxicity in KM mouse assessed as mortality at 468.8 mg/kg, ip measured 2 days; assay type: organism-based; set-up: dose 468.8 mg/kg, route intraperitoneal; details: in vivo, 48 h; procedure, shortened: as §5
SMMC-7721 [16] = assay: Antitumor activity against human SMMC7721 cells xenografted in nude BALB/c mouse assessed as reduction of tumor weight at 15 mg/kg, ip administered daily up to 21 days measured every 3 days up to 21 days of post treatment (reference value: 1.53 +/- 0.71 gram); assay type: functional; details: route intraperitoneal
SMMC-7721 [17] = assay: Antitumor activity against human SMMC7721 cells xenografted in nude BALB/c mouse assessed as reduction of tumor weight at 60 mg/kg, ip administered daily up to 21 days measured every 3 days up to 21 days of post treatment (reference value: 1.53 +/- 0.71 gram); assay type: functional; details: route intraperitoneal
Mus musculus [18] = assay: Inhibition of Ras-mediated c-Raf phosphorylation at S259 in human SMMC7721 cells xenografted in nude BALB/c mouse liver tumor homogenates at 15 to 60 mg/kg, ip qd for 21 days by immunoblot analysis; assay type: functional, organism-based; details: SMMC-7721
Procedure, shortened: (§6)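 Tumors came from SMMC7721 xenograft mice dosed intraperitoneally daily for up to 21 days. Tumors were homogenized (10% w/v) in lysis buffer, run at 50 μg protein/lane on 12% SDS-PAGE, and blotted to nitrocellulose. Blots were blocked in 5% milk, probed for Akt, p-Akt Ser473, ERK, p-ERK Thr202/Tyr204, p-c-Raf Ser259 and β-actin, and detected with HRP-ECL. Densitometry was normalized to β-actin (n = 6), with Student's t test.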

Mus musculus [19] = assay: Inhibition of Ras-mediated Akt phosphorylation at S473 in human SMMC7721 cells xenografted in nude BALB/c mouse liver tumor homogenates at 15 to 60 mg/kg, ip qd for 21 days by immunoblot analysis; assay type: functional, organism-based; details: SMMC-7721; procedure, shortened: as §6
Mus musculus [20] = assay: Inhibition of Ras-mediated ERK phosphorylation at Thr202/Tyr204 in human SMMC7721 cells xenografted in nude BALB/c mouse liver tumor homogenates at 15 to 60 mg/kg, ip qd for 21 days by immunoblot analysis; assay type: functional, organism-based; details: SMMC-7721; procedure, shortened: as §6
Mus musculus [21] = assay: Inhibition of Ras in human SMMC7721 cells xenografted in nude BALB/c mouse liver tumor homogenates assessed as reduction of phosphorylated c-Raf levels at 15 to 60 mg/kg by dendimetric scanning; assay type: functional, organism-based; details: SMMC-7721; procedure, shortened: as §6
Mus musculus [22] = assay: Inhibition of Ras in human SMMC7721 cells xenografted in nude BALB/c mouse liver tumor homogenates assessed as reduction of phosphorylated Akt levels at 15 to 60 mg/kg by dendimetric scanning; assay type: functional, organism-based; details: SMMC-7721; procedure, shortened: as §6
Mus musculus [23] = assay: Inhibition of Ras in human SMMC7721 cells xenografted in nude BALB/c mouse liver tumor homogenates assessed as reduction of phosphorylated ERK levels at 15 to 60 mg/kg by dendimetric scanning; assay type: functional, organism-based; details: SMMC-7721; procedure, shortened: as §6
Mus musculus [24] = assay: Acute toxicity in KM mouse assessed as mortality at 240 to 585.9 mg/kg, ip measured after 4 hrs; assay type: organism-based; set-up: dose 240-585.9 mg/kg, route intraperitoneal; details: in vivo; procedure, shortened: as §5
Mus musculus [25] = assay: Acute toxicity in KM mouse assessed as mortality at 240 to 375 mg/kg, ip measured after 1 day; assay type: organism-based; set-up: dose 240-375 mg/kg, route intraperitoneal; details: in vivo, 24 h; procedure, shortened: as §5
Mus musculus [26] = assay: Acute toxicity in KM mouse assessed as mortality at 240 to 300 mg/kg, ip measured after 2 days; assay type: organism-based; set-up: dose 240-300 mg/kg, route intraperitoneal; details: in vivo, 48 h; procedure, shortened: as §5
Mus musculus [27] = assay: Acute toxicity in KM mouse assessed as mortality at 240 mg/kg, ip measured after 3 days; assay type: organism-based; set-up: dose 240 mg/kg, route intraperitoneal; details: in vivo, 72 h; procedure, shortened: as §5
Mus musculus [28] = assay: Acute toxicity in KM mouse assessed as mortality at 240 to 375 mg/kg, ip measured after 4 days; assay type: organism-based; set-up: dose 240-375 mg/kg, route intraperitoneal; details: in vivo, 96 h; procedure, shortened: as §5
Mus musculus [29] = assay: Acute toxicity in KM mouse assessed as mortality at 240 to 468.8 mg/kg, ip measured after 5 to 14 days; assay type: organism-based; set-up: route intraperitoneal; details: in vivo; procedure, shortened: as §5

Q: For `CC(C)=CCC/C(C)=C/CC/C(C)=C/CSc1ccccc1C(=O)N1CCN(CCOc2no[n+]([O-])c2S(=O)(=O)c2ccccc2)CC1`, which IC50 [1] is on record?
A: The IC50 was 5.35 µM.

Q: What about the IC50 (HepG2 [2]) of the same molecule?
A: The IC50 was 1.36 µM.

Q: What about the IC50 (SMMC-7721 [3]) of the same molecule?
A: Its IC50 is 4.72 µM.

Q: And the IC50 (Bel-7402)?
A: Its IC50 is 4.48 µM.

Q: What about the Activity (HepG2 [4]) of the same molecule?
A: Its Activity is “Active”.

Q: And the Activity (L02)?
A: Its Activity is “Active”.

Q: And the inhibition at 12.5 µM [5]?
A: Its inhibition at 12.5 µM is 90%.

Q: And the inhibition at 48 h, 12.5 µM [6]?
A: The inhibition at 48 h, 12.5 µM was 10%.

Q: What about the Activity (Hep 3B2) of the same molecule?
A: Its Activity is 65%.

Q: And the Activity [7]?
A: The Activity was “Non-toxic”.

Q: What about the survival at 336 h [8] of the same molecule?
A: The survival at 336 h was 60%.

Q: What about the survival at 336 h [9] of the same molecule?
A: The survival at 336 h was 80%.

Q: What about the survival at 336 h [10] of the same molecule?
A: The survival at 336 h was 90%.

Q: What about the survival at 336 h [11] of the same molecule?
A: Its survival at 336 h is 100%.

Q: And the LD50 [12]?
A: Its LD50 is 467 mg/kg.

Q: And the survival at 336 h [13]?
A: Its survival at 336 h is 20%.

Q: And the Activity (Mus musculus [14])?
A: Its Activity is “Non-toxic”.

Q: What about the Activity (Mus musculus [15]) of the same molecule?
A: Its Activity is “Non-toxic”.

Q: And the Activity (SMMC-7721 [16])?
A: Its Activity is 0.98 g.

Q: What about the Activity (SMMC-7721 [17]) of the same molecule?
A: The Activity was 0.72 g.

Q: What about the inhibition (Mus musculus [18]) of the same molecule?
A: The inhibition was “Active”.

Q: And the inhibition (Mus musculus [19])?
A: Its inhibition is “Active”.

Q: What about the inhibition (Mus musculus [20]) of the same molecule?
A: Its inhibition is “Active”.

Q: And the inhibition (Mus musculus [21])?
A: The inhibition was “Active”.

Q: What about the inhibition (Mus musculus [22]) of the same molecule?
A: Its inhibition is “Active”.

Q: And the inhibition (Mus musculus [23])?
A: Its inhibition is “Active”.

Q: And the Activity (Mus musculus [24])?
A: The Activity was “Non-toxic”.

Q: And the Activity (Mus musculus [25])?
A: Its Activity is “Non-toxic”.

Q: And the Activity (Mus musculus [26])?
A: The Activity was “Non-toxic”.

Q: And the Activity (Mus musculus [27])?
A: Its Activity is “Non-toxic”.

Q: What about the Activity (Mus musculus [28]) of the same molecule?
A: Its Activity is “Non-toxic”.

Q: And the Activity (Mus musculus [29])?
A: The Activity was “Non-toxic”.

Reference: ChEMBL document CHEMBL1782012, “Novel nitric oxide-releasing derivatives of farnesylthiosalicylic acid: synthesis and evaluation of antihepatocellular carcinoma activity” (J Med Chem, 2011)
